Data on 9 compounds can be found in ChEMBL document CHEMBL4330137, “Synthesis and antimicrobial activities of N6-hydroxyagelasine analogs and revision of the structure of ageloximes” (Bioorg Med Chem, 2019).

As usually defined, the IC50 is the concentration that inhibits the measured activity by half. The MIC is the least concentration at which growth counts as inhibited.

One assay has as its system Trypanosoma brucei. Nature of the assay: Antitrypanosomal activity against suramin-sensitive Trypanosoma brucei Squib 427 assessed as parasite growth inhibition after 72 hrs by resazurin assay. The settings on record: Squib 427, 72 h. Type of assay: functional, organism-based. The method, boiled down:
(§1)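 Bloodstream parasites in HMI-9 with 10% inactivated FCS; 1.5 × 10³ (T. brucei) or 4 × 10³ (T. rhodesiense) per well, compound 64–0.25 µM, 37 °C, 5% CO2, 3 days. Resazurin (50 µg/mL) added; fluorescence read after 24 h (T. brucei) or 6 h (T. rhodesiense), ex 550/em 590 nm. IC50 from % growth inhibition.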
For orientation: The colour change of resazurin is a common sign of viable cells or microbes.

Assay [1] relates to Trypanosoma brucei rhodesiense. Nature of the assay: Antitrypanosomal activity against Trypanosoma brucei rhodesiense STIB 900 assessed as parasite growth inhibition after 72 hrs by resazurin assay. As to conditions: STIB 900, 72 h. Type of assay: functional, organism-based. The method in brief:
as §1

A short description of assay [2]: Cytotoxicity against human MRC5 SV2 cells after 3 days by resazurin dye based fluorescence assay. Type of assay: cell-based. The settings on record: MRC-5 SV2, 72 h. The method in brief: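 MRC-5SV2 fibroblasts in MEM with L-glutamine, NaHCO3, 5% inactivated FCS; 5 × 10³ inoculum with compound at 64–0.25 µM (4-fold steps, DMSO <1%), 37 °C, 5% CO2, 3 days. Resazurin added, fluorescence after 4 h (ex 550/em 590 nm). Viability relative to untreated and medium controls; IC50 calculated.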

For another assay, the system named is Trypanosoma cruzi. Kind of assay: Antitrypanosomal activity against beta-galactosidase expressing nifurtimox-sensitive Trypanosoma cruzi Tulahuen CL2 infected in human MRC5 SV2 cells assessed as reduction in parasite burden after 168 hrs by CPRG and Nonidet based spectrophotometric analysis. The settings on record: Tulahuen CL2, MRC-5 SV2, 168 h. Type of assay: functional, organism-based. The method in brief: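 MRC-5 cells (4·10³/well) plus 4·10⁴ parasites per well with compound at 64–0.25 µM, 37 °C, 5% CO2 for 7 days. CPRG/Nonidet in PBS added; absorbance at 540 nm after 4 h. Percent burden reduction versus untreated-infected and uninfected controls; IC50 calculated.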

A further assay relates to Staphylococcus aureus. Nature of the assay: Antibacterial activity against Staphylococcus aureus ATCC 6538 after 17 hrs by resazurin dye based fluorimetric assay. Type of assay: functional, organism-based. The settings on record: ATCC 6538, 17 h. The method in brief: (§2)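 Bacteria grown in Mueller Hinton broth; 5 × 10³ CFU/mL inoculum with compound at 64, 16, 4, 1 and 0.25 µM (DMSO final <1%), 37 °C for 17 h. Resazurin added, fluorescence read after 0.5 h (ex 550/em 590 nm). Growth normalised to untreated (100%) and medium-only (0%) wells; IC50 calculated.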

Assay [3] relates to Escherichia coli. Nature of the assay: Antibacterial activity against Escherichia coli ATCC 8739 after 17 hrs by resazurin dye based fluorimetric assay. Type of assay: functional, organism-based. The settings on record: ATCC 8739, ATCC 8739, 17 h. The method in brief:
as §2

The subject of another assay is Candida albicans. Kind of assay: Antifungal activity against azole-resistant Candida albicans after 24 hrs by resazurin dye based fluorimetric assay. Type of assay: functional, organism-based. The method in brief: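 Inoculum 5 × 10³ CFU/mL in RPMI-1640 with Mops buffer and glucose. Tested at 64, 16, 4, 1 and 0.25 µM from DMSO stocks, final DMSO <1%. Incubated 24 h at 37 °C, then resazurin added and fluorescence read after 0.5 h (ex 550/em 590 nm). Growth normalized to untreated (100%) and medium-only (0%) wells; IC50 calculated. Flucytosine positive control.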

The next assay deals with Leishmania infantum. Nature of the assay: Antileishmanial activity against amastigote stage of Leishmania infantum MHOM/MA(BE)/67 infected in mouse primary peritoneal macrophages assessed as decrease in parasite burden after 5 days by Giemsa staining-based microscopic method. As to conditions: MHOM/MA(BE)/67, 120 h. Type of assay: functional, organism-based. The method, boiled down:
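Amastigotes purified from infected hamster spleen; starch-stimulated mouse peritoneal macrophages (3·10⁴/well) infected with 4.5·10⁵ parasites in supplemented RPMI-1640. Compound (64–0.25 µM) added 2 h post-infection; 5 days, 37 °C, 5% CO2. Amastigotes per macrophage counted microscopically after 10% Giemsa staining; % burden reduction versus controls, IC50 calculated.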

The subject of assay [4] is Mycobacterium tuberculosis. Kind of assay: Antitubercular activity against Mycobacterium tuberculosis H37Rv by MABA. Type of assay: functional.
In assay [5] the test system is Mycobacterium tuberculosis. Kind of assay: Antitubercular activity against Mycobacterium tuberculosis H37Rv by LORA. Type of assay: functional.
The test system of assay [6] is Staphylococcus epidermidis. Nature of the assay: Antibiofilm activity against Staphylococcus epidermidis ATCC 35984 up to 1000 uM by safranin staining based assay. Type of assay: functional, organism-based.
The subject of assay [7] is Pseudomonas aeruginosa. Kind of assay: Antibiofilm activity against Pseudomonas aeruginosa CUCG 56489 up to 1000 uM by safranin staining based assay. Type of assay: functional, organism-based.
For assay [8], the system named is Escherichia coli. Kind of assay: Antibiofilm activity against Escherichia coli clinical isolates at 1 mM by safranin staining based assay relative to control. Type of assay: functional.
In assay [9] the test system is Staphylococcus epidermidis. Nature of the assay: Antibiofilm activity against Staphylococcus epidermidis ATCC 35984 at 125 uM by safranin staining based assay relative to control. Type of assay: functional.
For assay [10], the system named is Staphylococcus epidermidis. Kind of assay: Growth inhibition of Staphylococcus epidermidis ATCC 35984. Type of assay: functional, organism-based.
Assay [11] concerns Pseudomonas aeruginosa. Nature of the assay: Antibiofilm activity against Pseudomonas aeruginosa CUCG 56489 at 250 uM by safranin staining based assay relative to control. Type of assay: functional.
The subject of assay [12] is Escherichia coli. Nature of the assay: Antibiofilm activity against Escherichia coli clinical isolates at 500 uM by safranin staining based assay relative to control. Type of assay: functional.
In assay [13] the test system is Escherichia coli. Kind of assay: Growth inhibition of Escherichia coli clinical isolates at 500 uM. Type of assay: functional. The settings on record: read-out: GI.

Converted amounts (≈) assume the structure as drawn. The source made the active and inactive calls. The calls are words filed in the database; no cut-off is given here.

Turning to `Cc1ccc(C(=O)Nc2ccc(S(=O)(=O)O)c3cc(S(=O)(=O)O)cc(S(=O)(=O)O)c23)cc1NC(=O)c1cccc(NC(=O)Nc2cccc(C(=O)Nc3cc(C(=O)Nc4ccc(S(=O)(=O)O)c5cc(S(=O)(=O)O)cc(S(=O)(=O)O)c45)ccc3C)c2)c1` [SURAMIN], the IC50 in the assay on Trypanosoma brucei is 20 nM; in assay [1] it was 30 nM.

For the compound `CC/C(=C(\c1ccccc1)c1ccc(OCCN(C)C)cc1)c1ccccc1` [TAMOXIFEN], the IC50 in [2] was 11200 nM.

In the case of `O=C(Cn1ccnc1[N+](=O)[O-])NCc1ccccc1` [BENZNIDAZOLE], in the assay on Trypanosoma cruzi, the IC50 is 2690 nM.

`C[C@H]1c2cccc(O)c2C(=O)C2=C(O)[C@]3(O)C(=O)C(C(N)=O)=C(O)[C@@H](N(C)C)[C@@H]3[C@@H](O)[C@@H]21` [DOXYCYCLINE]: the IC50 in the assay with Staphylococcus aureus came to 30 nM; in the assay on Escherichia coli [3], 580 nM.

Take `CC(C)=CCC/C(C)=C/C[n+]1cn(C)c2nc[nH]/c(=N\O)c21.[Br-]`: the IC50 with Staphylococcus aureus was > 64000 nM; in the assay with Escherichia coli [3], > 64000 nM; in the assay on Candida albicans, > 64000 nM; with Trypanosoma cruzi, 11500 nM; in the assay on Trypanosoma brucei, 28000 nM; in assay [1], 8060 nM. The values for the IC50 (in the assay on Leishmania infantum; in [2]) were 20300 nM and > 64000 nM, respectively. Further, the MIC in [4] and in assay [5] was > 50 µg/mL throughout. For the same compound, the result (in assay [6]; with Pseudomonas aeruginosa [7]) was inactive. For the same compound, the Activity in the assay with Escherichia coli [8] worked out at 50%.

Turning to `CCCCCCCCCCCCCCCCOP(=O)([O-])OCC[N+](C)(C)C` [MILTEFOSINE], the IC50 in the assay with Leishmania infantum amounted to 11800 nM.

In the case of `CC(C)=CCC/C(C)=C/CC/C(C)=C/CC/C(C)=C/C[n+]1cn(C)c2nc[nH]/c(=N\O)c21.[Br-]`, the IC50 was 1890 nM with Staphylococcus aureus; > 64000 nM with Escherichia coli [3]; 2000 nM in the assay on Candida albicans; 540 nM in the assay on Trypanosoma cruzi; 2010 nM in the assay on Trypanosoma brucei; 500 nM in [1]. The IC50 in the assay with Leishmania infantum is 2160 nM; in assay [2], 1900 nM; in [10], 125000 nM. The figures for the MIC in assay [4] and in assay [5] were 11.3 µg/mL and 15.3 µg/mL, respectively. For the same compound, the Activity in assay [9] is 90%; in the assay on Pseudomonas aeruginosa [11] it was 40 - 50%; in the assay with Escherichia coli [12], 70%. In addition, in the assay on Escherichia coli [13], the inhibition of growth at 500 µM was 20%.

`Nc1nc(=O)[nH]cc1F` [FLUCYTOSINE] registered an IC50 in the assay on Candida albicans of 410 nM.

Consider `NNC(=O)c1ccncc1` [ISONIAZID], for which the MIC was 0.48 µg/mL (≈ 3.5 µM) in assay [4] and > 128 µg/mL in [5].
